Data: ChEMBL document CHEMBL3774372, “Design, physico-chemical properties and biological evaluation of some new N-[(phenoxy)alkyl]- and N-{2-[2-(phenoxy)ethoxy]ethyl}aminoalkanols as anticonvulsant agents” (Bioorg Med Chem, 2016)
Activity calls are given as the source filed them.

What was measured:
Vibrio harveyi [1] = assay: Antimutagenic activity against Vibrio harveyi BB7M assessed as inhibition of NQNO-induced mutagenicity after 48 hrs; assay type: functional
Procedure, shortened: (§1)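 V. harveyi cultures grown exponentially to A600 0.1 at 30 °C, exposed to test compound for 15 min, then to NQNO, and grown on to A600 0.3–0.4. 5 × 10⁶ cells plated on BOSS agar with neomycin (100, final). Neomycin-resistant colonies counted after 48 h at 30 °C. Result given as % inhibition of NQNO mutagenicity; three independent repeats.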

Vibrio harveyi [2] = assay: Mutagenicity in Vibrio harveyi BB7X assessed as number of colonies after 48 hrs (reference value: 15 to 16 no_unit); assay type: ADME, organism-based; conditions: in vivo
Procedure, shortened: (§2)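 Vibrio harveyi mutagenicity test: test compound was added to exponentially growing cultures (A600 = 0.1, 30 °C) and grown to OD600 0.3–0.4. Then 5 × 10^6 cells were plated on BOSS agar with neomycin (final 100 µg/mL) and incubated 48 h at 30 °C. Neomycin-resistant colonies were counted. Triplicate; controls were water, DMSO and NQNO 40 ng/mL.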

Vibrio harveyi [3] = assay: Antimutagenic activity against Vibrio harveyi BB7 assessed as inhibition of NQNO-induced mutagenicity after 48 hrs; assay type: functional; procedure, shortened: as §1
Mus musculus [4] = assay: Anticonvulsant activity in mouse assessed as protection against 6 Hz psychomotor seizure at 50 mg/kg, ip after 4 hrs; assay type: functional, organism-based
Procedure, shortened: (§3)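 Suspension in 0.5% methylcellulose given ip to mice; corneal stimulation with 0.2 ms monopolar rectangular pulses at 6 Hz for 3 s from a constant current device, mice restrained then released to observation cage. Protected if normal exploratory behaviour resumed within 10 s of stimulation. Scored as protected/tested, 4 mice per group.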

Vibrio harveyi [5] = assay: Mutagenicity in Vibrio harveyi BB7M assessed as number of colonies after 48 hrs (reference value: 13 to 14 no_unit); assay type: ADME, organism-based; conditions: in vivo; procedure, shortened: as §2
Mus musculus [6] = assay: Neurotoxicity in mouse at 50 mg/kg, ip after 2 hrs by rotarod test; assay type: toxicity, organism-based; conditions: in vivo
Procedure, shortened: (§4)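 Mice were dosed ip with compound suspended in 0.5% methylcellulose. Rotarod: a 1 in. knurled rod turning at 6 rpm. Neurotoxicity was scored as failure to stay on the rod for at least 1 min in each of three trials. Results are given as the number of animals affected out of the number tested.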

Vibrio harveyi [7] = assay: Mutagenicity in Vibrio harveyi BB7 assessed as number of colonies after 48 hrs (reference value: 13 to 14 no_unit); assay type: ADME, organism-based; conditions: in vivo; procedure, shortened: as §2
Mus musculus [8] = assay: Neurotoxicity in mouse at 50 mg/kg, ip after 1 hr by rotarod test; assay type: toxicity, organism-based; conditions: in vivo; procedure, shortened: as §4
Mus musculus [9] = assay: Anticonvulsant activity in mouse assessed as protection against 6 Hz psychomotor seizure at 50 mg/kg, ip after 1 hr; assay type: functional, organism-based; procedure, shortened: as §3
Vibrio harveyi [10] = assay: Mutagenicity in Vibrio harveyi BB7XM assessed as number of colonies after 48 hrs (reference value: 14 no_unit); assay type: ADME, organism-based; conditions: in vivo; procedure, shortened: as §2
Mus musculus [11] = assay: Anticonvulsant activity in mouse assessed as protection against 6 Hz psychomotor seizure at 50 mg/kg, ip after 2 hrs; assay type: functional, organism-based; procedure, shortened: as §3
Vibrio harveyi [12] = assay: Antimutagenic activity against Vibrio harveyi BB7X assessed as inhibition of NQNO-induced mutagenicity after 48 hrs; assay type: functional; procedure, shortened: as §1
Mus musculus [13] = assay: Neurotoxicity in mouse at 50 mg/kg, ip after 0.5 hrs by rotarod test; assay type: toxicity, organism-based; conditions: in vivo; procedure, shortened: as §4
Vibrio harveyi [14] = assay: Antimutagenic activity against Vibrio harveyi BB7XM assessed as inhibition of NQNO-induced mutagenicity after 48 hrs; assay type: functional; procedure, shortened: as §1
Mus musculus [15] = assay: Neurotoxicity in mouse at 50 mg/kg, ip after 4 hrs by rotarod test; assay type: toxicity, organism-based; conditions: in vivo; procedure, shortened: as §4
[16] = […] from rat cerebral cortex GABA-gated chloride channel; assay type: tissue-based
Mus musculus [17] = assay: Anticonvulsant activity in ip dosed mouse assessed as protection against maximal electric shock-induced seizures; assay type: functional, organism-based
Procedure, shortened: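 Compound suspended in 0.5% methylcellulose and given ip to mice; screening doses 30, 100 and 300 mg/kg, read at 0.25–4 h. Protection was defined as abolition of hindlimb tonic extension.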

Mus musculus [18] = assay: Anticonvulsant activity in mouse assessed as protection against subcutaneous pentylenetetrazol-induced seizures at 30 mg/kg, ip measured after 0.5 hrs; assay type: functional, organism-based
Procedure, shortened: (§5)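 Mice dosed ip as 0.5% methylcellulose suspension; pentylenetetrazole 85 mg/kg in 0.9% NaCl injected subcutaneously into posterior midline, animals watched at least 30 min. Protection = no threshold seizure (single clonic spasm episode lasting ≥5 s); scored protected/tested.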

Mus musculus [19] = assay: Anticonvulsant activity in mouse assessed as protection against subcutaneous pentylenetetrazol-induced seizures at 300 mg/kg, ip measured after 0.5 hrs; assay type: functional, organism-based; procedure, shortened: as §5
Mus musculus [20] = assay: Anticonvulsant activity in mouse assessed as protection against subcutaneous pentylenetetrazol-induced seizures at 30 mg/kg, ip measured after 4 hrs; assay type: functional, organism-based; procedure, shortened: as §5
Mus musculus [21] = assay: Anticonvulsant activity in mouse assessed as protection against maximal electric shock-induced seizures at 30 mg/kg, ip measured after 0.5 hrs; assay type: functional, organism-based
Procedure, shortened: (§6)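 Mice dosed ip with suspension in 0.5% methylcellulose; maximal electroshock applied at the listed time after dosing. Protection = abolition of hindlimb tonic extension component of seizure; reported as animals protected/animals tested.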

Mus musculus [22] = assay: Anticonvulsant activity in mouse assessed as protection against maximal electric shock-induced seizures at 100 mg/kg, ip measured after 0.5 hrs; assay type: functional, organism-based; procedure, shortened: as §6
Mus musculus [23] = assay: Neurotoxicity in mouse at 300 mg/kg, ip after 4 hrs by rotarod test; assay type: toxicity, organism-based; conditions: in vivo; procedure, shortened: as §4
Mus musculus [24] = assay: Anticonvulsant activity in mouse assessed as protection against maximal electric shock-induced seizures at 300 mg/kg, ip measured after 0.5 hrs; assay type: functional, organism-based; procedure, shortened: as §6
Mus musculus [25] = assay: Anticonvulsant activity in mouse assessed as protection against maximal electric shock-induced seizures at 100 mg/kg, ip measured after 4 hrs; assay type: functional, organism-based; procedure, shortened: as §6
Mus musculus [26] = assay: Neurotoxicity in mouse at 100 mg/kg, ip after 1 hr by rotarod test; assay type: toxicity, organism-based; conditions: in vivo; procedure, shortened: as §4
Mus musculus [27] = assay: Anticonvulsant activity in mouse assessed as protection against maximal electric shock-induced seizures at 30 mg/kg, ip measured after 4 hrs; assay type: functional, organism-based; procedure, shortened: as §6
Mus musculus [28] = assay: Neurotoxicity in mouse at 30 mg/kg, ip after […] by rotarod test; assay type: toxicity, organism-based; conditions: in vivo
Mus musculus [29] = assay: Anticonvulsant activity in mouse assessed as protection against maximal electric shock-induced seizures at 100 mg/kg, ip measured after 1 hr; assay type: functional, organism-based; procedure, shortened: as §6
Mus musculus [30] = assay: Anticonvulsant activity in mouse assessed as protection against subcutaneous pentylenetetrazol-induced seizures at 100 mg/kg, ip measured after 4 hrs; assay type: functional, organism-based; procedure, shortened: as §5
Mus musculus [31] = assay: Anticonvulsant activity in mouse assessed as protection against maximal electric shock-induced seizures at 100 mg/kg, ip measured after […]; assay type: functional, organism-based
Mus musculus [32] = assay: Neurotoxicity in mouse at 300 mg/kg, ip after 0.5 hrs by rotarod test; assay type: toxicity, organism-based; conditions: in vivo; procedure, shortened: as §4
Mus musculus [33] = assay: Anticonvulsant activity in mouse assessed as protection against subcutaneous pentylenetetrazol-induced seizures at 300 mg/kg, ip measured after 4 hrs; assay type: functional, organism-based; procedure, shortened: as §5
Mus musculus [34] = assay: Anticonvulsant activity in mouse assessed as protection against maximal electric shock-induced seizures at 300 mg/kg, ip measured after 4 hrs; assay type: functional, organism-based; procedure, shortened: as §6
Mus musculus [35] = assay: Anticonvulsant activity in mouse assessed as protection against subcutaneous pentylenetetrazol-induced seizures at 100 mg/kg, ip measured after 0.5 hrs; assay type: functional, organism-based; procedure, shortened: as §5
[36] = Displacement of [3H]D888 from rat cerebral cortex L-type calcium channel verapamil binding site; assay type: tissue-based
Mus musculus [37] = assay: Neurotoxicity in mouse at 100 mg/kg, ip after […] by rotarod test; assay type: toxicity, organism-based; conditions: in vivo
Mus musculus [38] = assay: Neurotoxicity in mouse at 30 mg/kg, ip after 0.5 hrs by rotarod test; assay type: toxicity, organism-based; conditions: in vivo; procedure, shortened: as §4
Mus musculus [39] = assay: Neurotoxicity in mouse at 100 mg/kg, ip after 4 hrs by rotarod test; assay type: toxicity, organism-based; conditions: in vivo; procedure, shortened: as §4
Mus musculus [40] = assay: Anticonvulsant activity in mouse assessed as protection against 6 Hz psychomotor seizure at 100 mg/kg, ip after 2 hrs; assay type: functional, organism-based; procedure, shortened: as §3
Mus musculus [41] = assay: Neurotoxicity in mouse at 30 mg/kg, ip after 4 hrs by rotarod test; assay type: toxicity, organism-based; conditions: in vivo; procedure, shortened: as §4
Mus musculus [42] = assay: Anticonvulsant activity in mouse assessed as protection against 6 Hz psychomotor seizure at 100 mg/kg, ip after […]; assay type: functional, organism-based
Mus musculus [43] = assay: Neurotoxicity in mouse at 100 mg/kg, ip after 0.5 hrs by rotarod test; assay type: toxicity, organism-based; conditions: in vivo; procedure, shortened: as §4
Mus musculus [44] = assay: Anticonvulsant activity in mouse assessed as protection against 6 Hz psychomotor seizure at 100 mg/kg, ip after 1 hr; assay type: functional, organism-based; procedure, shortened: as §3
Mus musculus [45] = assay: Anticonvulsant activity in mouse assessed as protection against 6 Hz psychomotor seizure at 100 mg/kg, ip after 4 hrs; assay type: functional, organism-based; procedure, shortened: as §3

For `Cc1cc(C)c(OCCOCCN[C@@H]2CCCC[C@H]2O)c(C)c1` (racemic), the “inhibition (INH)” value (Vibrio harveyi [1]) was 27%, the Activity (Vibrio harveyi [2]) was 15 and the “inhibition (INH)” value (Vibrio harveyi [3]) was 62%. For the same compound, the Activity (Mus musculus [4]) was “inactive”, the Activity (Vibrio harveyi [5]) was 10 and the Activity (Mus musculus [6]) was “Non-toxic”. The Activity (Vibrio harveyi [7]) was 20, the Activity (Mus musculus [8]) was “Non-toxic” and the Activity (Mus musculus [9]) was “inactive”. The Activity (Vibrio harveyi [10]) was 26, the Activity (Mus musculus [11]) was “inactive” and the “inhibition (INH)” value (Vibrio harveyi [12]) was 0%. For the same compound, the Activity (Mus musculus [13]) was “Non-toxic”, the “inhibition (INH)” value (Vibrio harveyi [14]) was 0% and the Activity (Mus musculus [15]) was “Non-toxic”.

`C=C(C)[C@@H]1[C@H]2OC(=O)[C@@H]1[C@]1(O)C[C@H]3O[C@]34C(=O)O[C@H]2[C@]14C` [PICROTOXININ] showed an IC50 [16] of 77 nM.

With `Cc1cccc(C)c1OCC(C)N` (stereo not drawn) [MEXILETINE] the EC50 (Mus musculus [17]) was 20 mg/kg.

For `Cc1cccc(OCCCNCC(O)c2ccccc2)c1C` (stereo not drawn), the Activity (Mus musculus [18]) was “inactive”, the Activity (Mus musculus [19]) was “inactive” and the Activity (Mus musculus [20]) was “inactive”. For the same compound, the Activity (Mus musculus [21]) was “inactive”, the Activity (Mus musculus [22]) was “inactive” and the Activity (Mus musculus [23]) was “Toxic”. For the same compound, the Activity (Mus musculus [24]) was “Active”, the Activity (Mus musculus [25]) was “inactive” and the Activity (Mus musculus [26]) was “Toxic”. For the same compound, the Activity (Mus musculus [27]) was “inactive”, the Activity (Mus musculus [28]) was “Toxic” and the Activity (Mus musculus [29]) was “inactive”. The Activity (Mus musculus [30]) was “inactive”, the Activity (Mus musculus [31]) was “inactive” and the Activity (Mus musculus [32]) was “Toxic”. For the same compound, the Activity (Mus musculus [33]) was “inactive”, the Activity (Mus musculus [34]) was “inactive” and the Activity (Mus musculus [35]) was “inactive”.

Work on `COc1ccc(CCN(C)CCCC(C#N)(c2cc(OC)c(OC)c(OC)c2)C(C)C)cc1OC` (stereo not drawn) [GALLOPAMIL] yielded an IC50 [36] of 15 nM.

With `Cc1cccc(OCCOCCNC(C)CO)c1C` (stereo not drawn) the Activity (Mus musculus [37]) was “Toxic”, the Activity (Mus musculus [38]) was “Non-toxic” and the Activity (Mus musculus [39]) was “Non-toxic”. The Activity (Mus musculus [18]) was “inactive”, the Activity (Mus musculus [40]) was “inactive” and the Activity (Mus musculus [20]) was “inactive”. For the same compound, the Activity (Mus musculus [21]) was “inactive”, the Activity (Mus musculus [41]) was “Non-toxic” and the Activity (Mus musculus [23]) was “Non-toxic”. The Activity (Mus musculus [42]) was “Active”, the Activity (Mus musculus [43]) was “Toxic” and the Activity (Mus musculus [44]) was “Active”. The Activity (Mus musculus [25]) was “inactive”, the Activity (Mus musculus [45]) was “inactive” and the Activity (Mus musculus [27]) was “inactive”. For the same compound, the Activity (Mus musculus [30]) was “inactive” and the Activity (Mus musculus [32]) was “Toxic”.
